ChEMBL document CHEMBL3526154, “Metabolism, pharmacokinetics, tissue distribution, and stability studies of the prodrug analog of an anti-hepatitis B virus dinucleoside phosphorothioate” (Drug Metab Dispos, 2012)

Key:
[1] = (§1) Drug metabolism in human liver S9 fraction assessed as Rp,Sp-dinucleotide-1 (O-((2R,3S,5R)-5-(6-amino-9H-purin-9-yl)-3-hydroxytetrahydrofuran-2-yl)methyl O-(2R,3R,4R,5R)-5-(2,4-dioxo-3,4-dihydropyrimidin-1(2H)-yl)-2-(hydroxymethyl)-4-methoxytetrahydrofuran-3-yl S-hydrogen phosphorothioate) metabolite formation at 10 uM by HPLC analysis; format: ADME, subcellular; conditions: s9, 10 µM
Method in brief: (§2)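 Pooled human liver S9 (1 mg/ml) pretreated 15 min on ice with alamethicin (10 µg/ml). Incubated with prodrug (10 µM), NADPH 1.3 mM, UDP-GlcUA 5 mM, S-adenosylmethionine 0.1 mM, PAPS 0.1 mM and acetyl-CoA 1 mM in PBS at 37°C with shaking. Sampled at 1, 4 and 6 h, acetonitrile-quenched, then analysed by HPLC and LC/MS.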

[2] = as §1, with “LC/MS” for “HPLC”; format: ADME, subcellular; conditions: s9, 10 µM; method in brief: as §2
[3] = Half life of the compound in simulated gastric fluid by HPLC analysis; format: ADME
Method in brief: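 Stock of 2 mg/100 µl in DMSO; 10 µl added to 200 µl simulated gastric fluid (NaCl, porcine pepsin, HCl, pH 1.2) or simulated intestinal fluid (KH2PO4, NaOH, pancreatin, pH 6.8), 37°C. Aliquots at 15 min, 30 min, 1 h, 3 h were quenched with acetonitrile (SGF neutralised to pH 7.0), centrifuged, lyophilised, reconstituted in water, analysed by C18 HPLC.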

Liver microsome [4] = assay: as §1, with “microsomes” for “S9 fraction”, “uM incubated up to 8 hrs” for “uM”; format: ADME
Method in brief: (§3)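 Microsomes (1 mg/ml) pretreated 15 min on ice with alamethicin (10 µg/ml). Incubated with prodrug (10 µM final), NADPH 1.3 mM and UDP-GlcUA 5 mM in PBS at 37°C with shaking. Sampled at 1, 4, 6 and 8 h and quenched with acetonitrile. Supernatant lyophilised, reconstituted in water, analysed by C18 HPLC and by LC/MS.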

Liver microsome [5] = assay: as §1, with “microsomes” for “S9 fraction”, “uM incubated up to 8 hrs” for “uM”, “LC/MS” for “HPLC”; format: ADME; method in brief: as §3
[6] = Time for almost complete conversion of the compound to 1 in simulated intestinal fluid by HPLC analysis
Liver [7] = assay: Drug level in human liver S9 fraction treated with Rp,Sp-dinucleotide-2 at 10 uM by HPLC analysis; format: ADME, subcellular; conditions: s9, 10 µM
Method in brief: (§4)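 Pooled human liver S9 (1 mg/ml), alamethicin-treated (10 μg/ml, 15 min on ice), with NADPH 1.3 mM, UDP-GlcUA 5 mM in 1× PBS; substrate 10 μM final. Incubated 37°C shaking; sampled 1, 4, 6 h, acetonitrile quench, centrifuged, supernatant lyophilised, reconstituted in water; HPLC (C18, 25°C, 5–50% acetonitrile in 0.1 M NH4OAc over 45 min) and LC/MS.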

Liver [8] = assay: Drug level in human liver S9 fraction treated with Rp,Sp-dinucleotide-2 at 10 uM by LC/MS analysis; format: ADME, subcellular; conditions: s9, 10 µM; method in brief: as §4
[9] = Stability of the compound in simulated intestinal fluid by HPLC analysis; format: ADME; conditions: simulated gi fluid
Method in brief: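 Simulated intestinal fluid: KH2PO4 6.8 g/l with NaOH, pancreatin 10 g/l, pH 6.8. DMSO stock (2 mg/100 μl), 10 μl added to 200 μl SIF, 37°C; aliquots at 15 min, 30 min, 1 h, 3 h quenched with acetonitrile, centrifuged, supernatant lyophilised, reconstituted in water, analysed by C18 HPLC.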

Liver microsome [10] = assay: Drug level in human liver microsomes treated with Rp,Sp-dinulceotide-2 at 10 uM incubated up to 8 hrs by HPLC analysis; format: ADME
Method in brief: (§5)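 Liver microsomes 1 mg/ml pretreated with alamethicin 10 μg/ml on ice 15 min; NADPH 1.3 mM and UDP-GlcUA 5 mM added in 1× PBS, substrate 10 μM final. Shaking bath at 37°C; aliquots at 1, 4, 6, 8 h quenched with acetonitrile, centrifuged, supernatant lyophilised and redissolved in water; analysed by C18 HPLC (5–50% acetonitrile/0.1 M NH4OAc gradient) and LC/MS.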

Liver microsome [11] = assay: Drug level in human liver microsomes treated with Rp,Sp-dinulceotide-2 at 10 uM incubated up to 8 hrs by LC/MS analysis; format: ADME; method in brief: as §5

Row | Drug metabolism (Liver [7]) | Drug metabolism (Liver [8]) | Stability [9] | Drug metabolism (Liver microsome [10]) | Drug metabolism (Liver microsome [11]) | Structure (SMILES) | Drug metabolism [1] | Drug metabolism [2] | half-life [3] | Drug metabolism (Liver microsome [4]) | Drug metabolism (Liver microsome [5]) | time for complete conversion [6]
1 | – | – | – | – | – | CO[C@@H]1[C@H](OP(=O)(OC[C@H]2O[C@@H](n3cnc4c(N)ncnc43)C[C@@H]2O)SCOC(=O)OC(C)C)[C@@H](CO)O[C@H]1n1ccc(=O)[nH]c1=O (some centres not stated) [INARIGIVIR SOPROXIL] | metabolite_detected | metabolite_detected | > 3 h | metabolite_detected | metabolite_detected | 180 min
2 | metabolite_detected | metabolite_detected | Stable | metabolite_detected | metabolite_detected | CO[C@@H]1[C@H](OP(=O)(S)OC[C@H]2O[C@@H](n3cnc4c(N)ncnc43)C[C@@H]2O)[C@@H](CO)O[C@H]1n1ccc(=O)[nH]c1=O (some centres not stated) [INARIGIVIR] | – | – | < 0.25 h | – | – | –
